Values after ≈ are worked out from the molar mass of the structure shown. Active and inactive are the calls of the source. The calls are words filed in the database; no cut-off is given here.
How the values were obtained:
Candida albicans [1] = assay: Antifungal activity against Candida albicans ATCC 90028 by microscopy; assay type: functional
How it was run: (§1)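 Modified NCCLS microdilution. Samples in DMSO serially diluted in saline and tested in duplicate against inocula standardized to 0.5 McFarland. Broths: C. albicans SDB or RPMI 1640; C. neoformans SDB; A. fumigatus YM broth. Highest final concentration 20 µg/mL. MIC read visually as the lowest concentration with no detectable growth (for Alamar Blue wells, no blue-to-pink change).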

Cryptococcus neoformans [2] = assay: Antifungal activity against Cryptococcus neoformans ATCC 90113 assessed as inhibition of fungal growth by alamar blue assay; assay type: functional, organism-based
How it was run: (§2)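 Broth microdilution modified from NCCLS. DMSO stocks serially diluted in saline and plated in duplicate. Inoculum set by 0.5 McFarland standard. Media: C. albicans in SDB or RPMI 1640; C. neoformans in SDB; A. fumigatus in RPMI-1640 + 5% Alamar Blue. Highest final concentration 20 µg/mL. Plates read before and after incubation by fluorescence 544ex/590em (A. fumigatus) or OD 630 nm. IC50 from percent growth vs concentration.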

Aspergillus fumigatus [3] = assay: Fungicidal activity against Aspergillus fumigatus ATCC 90906; assay type: functional
[4] = Cytotoxicity against african green monkey Vero cells after 48 hrs by neutral red assay; assay type: cell-based; settings: chlorocebus sabaeus, read-out: TC50
How it was run: (§3)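 Vero kidney fibroblasts seeded at 25,000 cells/well and grown 24 h, then exposed to samples up to 20 µg/ml for 48 h. Viable cells measured by neutral red assay. IC50 taken from growth-inhibition vs concentration curves. DMSO served as vehicle control.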

Candida albicans [5] = assay: Fungicidal activity against Candida albicans ATCC 90028; assay type: functional
Aspergillus fumigatus [6] = assay: Antifungal activity against Aspergillus fumigatus ATCC 90906 assessed as inhibition of fungal growth by alamar blue assay; assay type: functional, organism-based; settings: Aspergillus fumigatus, ATCC 90906; read-out: IC50; how it was run: as §2
[7] = Cytotoxicity against african green monkey Vero cells; assay type: cell-based; settings: chlorocebus sabaeus, read-out: TC50 (the source's name); how it was run: as §3
Aspergillus fumigatus [8] = assay: Antifungal activity against Aspergillus fumigatus ATCC 90906 by microscopy; assay type: functional; how it was run: as §1
Cryptococcus neoformans [9] = assay: Fungicidal activity against Cryptococcus neoformans ATCC 90113; assay type: functional
Cryptococcus neoformans [10] = assay: Antifungal activity against Cryptococcus neoformans ATCC 90113 by microscopy; assay type: functional
How it was run: as §1, with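 “McFarland.” for “McFarland. Broths: C. albicans SDB or RPMI 1640; C. neoformans SDB; A. fumigatus YM broth.”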

Cryptococcus neoformans [11] = assay: Antifungal activity against Cryptococcus neoformans at 20 ug/mL
Candida albicans [12] = assay: Antifungal activity against Candida albicans ATCC 90028 assessed as inhibition of fungal growth by alamar blue assay; assay type: functional, organism-based; how it was run: as §2
Aspergillus fumigatus [13] = assay: Antifungal activity against Aspergillus fumigatus ATCC 90906 assessed as inhibition of fungal growth at 20 ug/mL by alamar blue assay; assay type: functional, organism-based; how it was run: as §2
Cryptococcus neoformans [14] = assay: Antifungal activity against Cryptococcus neoformans ATCC 90113 at 20 ug/mL by microscopy; assay type: functional, organism-based; how it was run: as §1
Cryptococcus neoformans [15] = assay: Antifungal activity against Cryptococcus neoformans ATCC 90113 assessed as inhibition of fungal growth at 20 ug/mL by alamar blue assay; assay type: functional, organism-based; how it was run: as §2
Candida albicans [16] = assay: Fungicidal activity against Candida albicans ATCC 90028 at 20 ug/mL; assay type: functional, organism-based
Aspergillus fumigatus [17] = assay: Antifungal activity against Aspergillus fumigatus ATCC 90906 at 20 ug/mL by microscopy; assay type: functional, organism-based; how it was run: as §1
Vero = assay: Cytotoxicity against african green monkey Vero cells at 20 ug/mL after 48 hrs by neutral red assay; assay type: cell-based; settings: chlorocebus sabaeus; how it was run: as §3
Aspergillus fumigatus [18] = assay: Fungicidal activity against Aspergillus fumigatus ATCC 90906 at 20 ug/mL; assay type: functional, organism-based
Cryptococcus neoformans [19] = assay: Fungicidal activity against Cryptococcus neoformans ATCC 90113 at 20 ug/mL; assay type: functional, organism-based
Candida albicans [20] = assay: Antifungal activity against Candida albicans ATCC 90028 assessed as inhibition of fungal growth at 20 ug/mL by alamar blue assay; assay type: functional, organism-based; how it was run: as §2
Candida albicans [21] = assay: Antifungal activity against Candida albicans ATCC 90028 at 20 ug/mL by microscopy; assay type: functional, organism-based; how it was run: as §1

MIC (Candida albicans [1]) [µg/mL] | MIC (Cryptococcus neoformans [10]) [µg/mL] | Compound | IC50 (Cryptococcus neoformans [2]) [µg/mL] | CC50 at 48 h [4] [µg/mL] | MFC (Cryptococcus neoformans [9]) [µg/mL] | IC50 (Candida albicans [12]) [µg/mL] | inhibition (Aspergillus fumigatus [13]) | Activity (Cryptococcus neoformans [14]) | inhibition (Cryptococcus neoformans [15]) | Activity (Candida albicans [16]) | Activity (Aspergillus fumigatus [17]) | Activity (Vero) | Activity (Aspergillus fumigatus [18]) | Activity (Cryptococcus neoformans [19]) | inhibition (Candida albicans [20]) | Activity (Candida albicans [21]) | other results
0.6 (≈ 0.649 µM) |  | C[C@@H]1[C@H](O)[C@@H](C)/C=C/C=C/C=C/C=C/C=C/C=C/C=C/[C@H](O[C@@H]2O[C@H](C)[C@@H](O)[C@H](N)[C@@H]2O)C[C@@H]2O[C@](O)(C[C@@H](O)C[C@@H](O)[C@H](O)CC[C@@H](O)C[C@@H](O)CC(=O)O[C@H]1C)C[C@H](O)[C@H]2C(=O)O [AMPHOTERICIN B] | 1.3 (≈ 1.41 µM) | 7.6 (≈ 8.22 µM) | 1 (≈ 1.08 µM) |  |  |  |  |  |  |  |  |  |  |  | MFC (Aspergillus fumigatus [3]): 5 µg/mL (≈ 5.41 µM); MFC (Candida albicans [5]): 1.3 µg/mL (≈ 1.41 µM); IC50 (Aspergillus fumigatus [6]): 0.7 µg/mL (≈ 0.758 µM); CC50 [7]: 7.6 µg/mL (≈ 8.22 µM); MIC (Aspergillus fumigatus [8]): 1.3 µg/mL (≈ 1.41 µM)
 | 20 (≈ 86.1 µM) | C[n+]1c2ccccc2cc2[n-]c3ccccc3c21 [CRYPTOLEPINE] |  |  |  | 20 (≈ 86.1 µM) |  |  |  |  |  |  |  |  |  |  | CC50 [7]: 3.2 µg/mL (≈ 13.8 µM); MIC (Cryptococcus neoformans [11]): 12.5 µg/mL (≈ 53.8 µM)
10 | 2.5 | COc1ccc(N(CCCCCC2CCCCC2)c2ccc[n+](C)c2)cc1.[I-] | 1.4 | > 10 | 2.5 | 5.1 | inactive |  |  |  |  |  |  |  |  |  | MFC (Candida albicans [5]): 20 µg/mL
 |  | C[n+]1cc(Nc2ccccc2)cc2ccccc21.[I-] |  |  |  |  | inactive | inactive | inactive | inactive | inactive | Non-toxic | inactive | inactive | inactive | inactive | 
20 | 5 | COc1cccc(N(CCCCCC2CCCCC2)c2ccc[n+](C)c2)c1.[I-] | 3.6 | > 10 | 5 | 8.9 | inactive |  |  |  |  |  |  |  |  |  | MFC (Candida albicans [5]): > 20 µg/mL
 |  | C[n+]1cc(Nc2ccccc2Cl)cc2ccccc21.[I-] |  |  |  |  | inactive | inactive | inactive | inactive | inactive | Non-toxic | inactive | inactive | inactive | inactive | 
 |  | C[n+]1cc(Nc2cccc(Cl)c2)cc2ccccc21.[I-] |  |  |  |  | inactive | inactive | inactive | inactive | inactive | Non-toxic | inactive | inactive | inactive | inactive | 
 |  | C[n+]1cc(Nc2ccc(Cl)cc2)cc2ccccc21.[I-] |  |  |  |  | inactive | inactive | inactive | inactive | inactive | Non-toxic | inactive | inactive | inactive | inactive | 
20 | 2.5 | C[n+]1cccc(N(CCCCCC2CCCCC2)c2ccccc2)c1.[I-] | 1.5 | > 10 | 2.5 | 8.3 |  |  |  | inactive | inactive |  | inactive |  | inactive | inactive | IC50 (Aspergillus fumigatus [6]): 19.7 µg/mL
 | 5 | C[n+]1cccc(N(CCCCCC2CCCCC2)c2cccc(C#N)c2)c1.[I-] | 3.5 | > 10 | 5 |  | inactive |  |  | inactive |  |  |  |  | inactive | inactive | 
20 | 2.5 | C[n+]1cccc(N(CCCCCC2CCCCC2)c2ccc(F)cc2)c1.[I-] | 1.4 | > 10 | 2.5 | 9.6 | inactive |  |  | inactive | inactive |  | inactive |  | inactive | inactive | 
 |  | C[n+]1cccc(Nc2ccccc2)c1.[I-] |  |  |  |  |  |  |  |  |  | Non-toxic |  |  |  |  | 

From ChEMBL document CHEMBL1641580, “Identification of 3-phenylaminoquinolinium and 3-phenylaminopyridinium salts as new agents against opportunistic fungal pathogens” (Bioorg Med Chem, 2011)
